Assay results taken from article PMC4964276 (The Biochemical journal, 2016).

How the values were obtained:
[1] = tested on: D/D domain of RIIα (RIIα-D/D(1–44)); assay: Isothermal titration calorimetry; format: binding, human; conditions: ITC, one-site model, 25 °C, pH 7.5; three independent measurements
In short: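 Run in 20 mM Hepes, pH 7.5, 150 mM NaCl at 25 °C. Cell held RIIα D/D domain at 20 μM, and the syringe held the test AKAP18β(43–83) peptide at 100 μM. There were 25–30 injections of 10–12 μl at 5–20 min intervals. Incremental heat per mole was fitted by non-linear least squares to a one-site model, and protein concentration was adjusted by the fit.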

RI subunits of PKA = conditions: cited from earlier work

NGGEPDDAELVRLSKRLVENAVLKAVQQY LEETQ NKNKP GE [AKAP18β(43–83)]
n (sites) [1]: 0.98 sites

SKIP: AKAP that preferentially or specifically binds RI
Binding preference for RI, SKIP (RI subunits of PKA; ref [12],[13]): preferentially or specifically bind RI

smAKAP: RI-specific AKAP, full-length [reference compound]
Binding preference for RI, smAKAP (RI subunits of PKA; ref [14]): preferentially or specifically bind RI
